Experimental data: PubChem BioAssay
The source made the active and inactive calls.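 Rule for the calls, unless noted: active = fluorescence slope after compound addition differing from the mean of all tested samples at 99.7% confidence, mostly higher but some lower; inactive = the rest.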

Target: Muscarinic acetylcholine receptor M4 (Homo sapiens) (UniProt P08173)
Assay: M4-linked GIRK flux change, two-sided – cell-based, HEK293 M4/GIRK, thallium flux, BTC-AM, M4 allosteric agonist project, primary screen (AID 625);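 note: thallium influx through GIRK channels coupled to M4 in HEK293 cells with BTC-AM dye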
Conditions: at 10 µM, actives lie on both sides
Summary of the method: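 Assay system: HEK293 cells with M4 receptor and GIRK channels / Controls: carbachol and DMSO controls / Schedule: 1 h dye loading, 2 min kinetic read / Technique: kinetic fluorescence with BTC-AM dye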

Sequence of Muscarinic acetylcholine receptor M4 (Homo sapiens) (P08173 whole entry, looked up): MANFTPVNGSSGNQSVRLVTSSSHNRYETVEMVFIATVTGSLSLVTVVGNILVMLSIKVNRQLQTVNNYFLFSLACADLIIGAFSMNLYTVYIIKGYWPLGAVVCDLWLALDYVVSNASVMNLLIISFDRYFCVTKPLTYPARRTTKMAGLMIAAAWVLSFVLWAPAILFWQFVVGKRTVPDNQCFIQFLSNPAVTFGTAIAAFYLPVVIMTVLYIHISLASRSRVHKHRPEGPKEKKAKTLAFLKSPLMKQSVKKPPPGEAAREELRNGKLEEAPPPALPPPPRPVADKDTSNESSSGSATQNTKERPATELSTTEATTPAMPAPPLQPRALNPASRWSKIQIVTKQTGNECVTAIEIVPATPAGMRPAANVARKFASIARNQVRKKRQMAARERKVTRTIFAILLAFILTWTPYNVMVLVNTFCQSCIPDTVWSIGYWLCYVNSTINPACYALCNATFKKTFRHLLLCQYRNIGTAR

Fluorescence slope, inactive:
CCOC(=O)c1c(C)oc2ccc(O)c(CN3CCCCC3)c12 0.00399
ON=C1/C(=N\O)CC2(C/C1=N/O)OCCO2 0.00423
CC1CCCCN1CCNC(=O)c1ccc2c(=O)n(CCc3ccccc3)c(=O)[nH]c2c1 (stereo not given) 0.00585
COc1nc(OC)nc(N2CCC(NC(=O)C(Cc3ccc(C(C)C)cc3)NC(C)=O)CC2)n1 (stereo not given) 0.00515
O=C(CN1C(=O)c2cccc3cccc1c23)N1CCN(c2ccccc2)CC1 0.00738
CCCc1cc(-c2n[nH]c(C)c2-c2ccc(C(=O)OCC)o2)c(O)cc1O 0.00514
Cc1ccc(-c2cc(C(=O)NCc3ccc4c(c3)OCO4)no2)cc1 0.00532
CCn1c(SCC(=O)Nc2ccc(C(C)=O)cc2)nc2ccccc21 0.00502
CCCCNC(=O)CN(C1CCCCC1)S(C)(=O)=O 0.0049
C[C@H](NC(=O)OC(C)(C)C)C(=O)NCC1CCC(C(=O)O)CC1 (stereo not given in full) 0.00501
c1ccc(-c2cc(-c3nc(-c4ccccn4)no3)c3ccccc3n2)cc1 0.0088
Cc1cccc(N2CCN(C(=O)Cn3ccc4ccccc4c3=O)CC2)c1C 0.00591
Nc1sccc1C(=O)c1ccccc1 0.00467
COc1ccc(C2=NOC(C(=O)NCc3ccc(F)cc3)C2)cc1OC (stereo not given) 0.00618
c1ccc(-c2cn3c4c(sc3n2)CCCC4)cc1 0.00593
COc1ccc(-n2c(COc3ccccc3)nnc2SCc2ccc(C#N)cc2)cc1 0.00479
Cc1ccc(Cn2c(C(=O)NCCCN3CCOCC3)cc3sccc32)cc1 0.00431
Cc1ccc(NC(=O)CS(=O)CC(=O)NCC2CCCO2)cc1 (stereo not given) 0.00727
CCN(CC)C(=O)CSc1nc2ccccc2c(=O)n1CCC(=O)NCc1ccc(F)cc1 0.00599
COc1ccccc1N1CCN(c2nc3ccccc3nc2C(C#N)C(=O)OC(C)C)CC1 (stereo not given) 0.00467
COc1ccc2cc(C#N)c(NC(C)C)nc2c1 0.00581
Cc1nc2ccc(NC(=O)N3CCC(c4ccccc4)C3)cc2nc1C (stereo not given) 0.00546
COc1cc(=O)[nH]c(SCc2c(F)c(F)c(F)c(F)c2F)n1 0.00944
CC(=O)Nc1ccc(S(=O)(=O)N(CC(=O)O)Cc2ccccc2)cc1 0.00557
CCOC(=O)c1nnn(-c2nonc2N)c1CN1CCc2ccccc2C1 0.00671
CCOC(=O)N1CCC(NC(=O)c2ccc3c(c2)N(C)CCS3)CC1 0.00744
CCOC(=O)c1c(NCc2ccc3c(c2)OCO3)c2ccccc2[nH]c1=O 0.00507
O=S1(=O)Nc2c(ccc3cccnc23)-c2ccccc21 0.00395
COc1ccc(CCN2C(=O)C3C4C=CC(C4)C3C2=O)cc1OC (stereo not given) 0.00653
CC(=O)NCCn1ccc2ccccc21 0.00841
C=CCn1c(=O)[nH]c2cc(C(=O)N3CCN(c4ccc(C(C)=O)cc4)CC3)ccc2c1=O 0.00531
O=C(CSc1nc2ccccc2c(=O)n1CCC(=O)N1CCCCC1)NCc1ccccc1 0.00538
COC(=O)C(F)(F)Sc1c(C)[nH]c2ccccc12 0.00468
COCCN(C(=O)Cn1nnc2ccccc21)C(C(=O)NC1CCCC1)c1cc(OC)ccc1OC (stereo not given) 0.00575
COC(=O)C(C)C1Sc2ccccc2NC1=O (stereo not given) 0.00684
COc1ccc(CC(NC(C)=O)C(=O)NC2CCN(c3nc(C)cc(C)c3C#N)CC2)c(OC)c1 (stereo not given) 0.00702
Cc1ccc(CS(=O)(=O)CCC(=O)NCC2CCCO2)cc1 (stereo not given) 0.00623
COc1ccccc1-c1nc(C#N)c(N2CCN(c3ccccc3)CC2)o1 0.00604
COc1cccc(OCC(O)CN2CCN(CCO)CC2)c1 (stereo not given) 0.00352
Cc1ccc(C(=O)OCC(=O)c2ccc(Cl)s2)s1 0.00572

Test system: not listed separately
Assay: blockers of RIG-like receptor reporter activation – cell-based, Sendai virus stimulus, luciferase, 10K MLSCN set, TLR/RLR signaling modifier project, primary screen (AID 602276;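 active = inhibition at or above 50% at 10 µM; inactive = inhibition below 50%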;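 note: firefly luciferase from ISG56 promoter only with Renilla not read in this screen; 0% = Sendai virus plus DMSO and 100% = medium plus DMSO without virus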)
Conditions: HEK293 RL24 IRF3 luciferase reporter, at 10 µM, active compounds read high

inhibition, inactive:
CCOC(=O)c1c(C)oc2ccc(O)c(CN3CCCCC3)c12 17.3%
ON=C1/C(=N\O)CC2(C/C1=N/O)OCCO2 17%
CC1CCCCN1CCNC(=O)c1ccc2c(=O)n(CCc3ccccc3)c(=O)[nH]c2c1 (stereo not given) 2.66%
COc1nc(OC)nc(N2CCC(NC(=O)C(Cc3ccc(C(C)C)cc3)NC(C)=O)CC2)n1 (stereo not given) 12.2%
O=C(CN1C(=O)c2cccc3cccc1c23)N1CCN(c2ccccc2)CC1 -2.31%
CCCc1cc(-c2n[nH]c(C)c2-c2ccc(C(=O)OCC)o2)c(O)cc1O 12.8%
Cc1ccc(-c2cc(C(=O)NCc3ccc4c(c3)OCO4)no2)cc1 -10.4%
CCn1c(SCC(=O)Nc2ccc(C(C)=O)cc2)nc2ccccc21 -13%
CCCCNC(=O)CN(C1CCCCC1)S(C)(=O)=O 16.6%
C[C@H](NC(=O)OC(C)(C)C)C(=O)NCC1CCC(C(=O)O)CC1 (stereo not given in full) 16.6%
c1ccc(-c2cc(-c3nc(-c4ccccn4)no3)c3ccccc3n2)cc1 0.406%
Cc1cccc(N2CCN(C(=O)Cn3ccc4ccccc4c3=O)CC2)c1C -3.75%
Nc1sccc1C(=O)c1ccccc1 -12.1%
COc1ccc(C2=NOC(C(=O)NCc3ccc(F)cc3)C2)cc1OC (stereo not given) 22.8%
c1ccc(-c2cn3c4c(sc3n2)CCCC4)cc1 5.66%
COc1ccc(-n2c(COc3ccccc3)nnc2SCc2ccc(C#N)cc2)cc1 3.44%
Cc1ccc(Cn2c(C(=O)NCCCN3CCOCC3)cc3sccc32)cc1 14.1%
Cc1ccc(NC(=O)CS(=O)CC(=O)NCC2CCCO2)cc1 (stereo not given) -20.7%
CCN(CC)C(=O)CSc1nc2ccccc2c(=O)n1CCC(=O)NCc1ccc(F)cc1 -10.2%
COc1ccccc1N1CCN(c2nc3ccccc3nc2C(C#N)C(=O)OC(C)C)CC1 (stereo not given) -13.1%
COc1ccc2cc(C#N)c(NC(C)C)nc2c1 8%
Cc1nc2ccc(NC(=O)N3CCC(c4ccccc4)C3)cc2nc1C (stereo not given) -0.553%
COc1cc(=O)[nH]c(SCc2c(F)c(F)c(F)c(F)c2F)n1 -4.06%
CC(=O)Nc1ccc(S(=O)(=O)N(CC(=O)O)Cc2ccccc2)cc1 8.06%
CCOC(=O)c1nnn(-c2nonc2N)c1CN1CCc2ccccc2C1 6.68%
CCOC(=O)N1CCC(NC(=O)c2ccc3c(c2)N(C)CCS3)CC1 13%
CCOC(=O)c1c(NCc2ccc3c(c2)OCO3)c2ccccc2[nH]c1=O 12.5%
O=S1(=O)Nc2c(ccc3cccnc23)-c2ccccc21 -4.82%
COc1ccc(CCN2C(=O)C3C4C=CC(C4)C3C2=O)cc1OC (stereo not given) 10.2%
CC(=O)NCCn1ccc2ccccc21 16.6%
C=CCn1c(=O)[nH]c2cc(C(=O)N3CCN(c4ccc(C(C)=O)cc4)CC3)ccc2c1=O -1.65%
O=C(CSc1nc2ccccc2c(=O)n1CCC(=O)N1CCCCC1)NCc1ccccc1 17.4%
COC(=O)C(F)(F)Sc1c(C)[nH]c2ccccc12 25.1%
COCCN(C(=O)Cn1nnc2ccccc21)C(C(=O)NC1CCCC1)c1cc(OC)ccc1OC (stereo not given) 2.22%
COC(=O)C(C)C1Sc2ccccc2NC1=O (stereo not given) 12.5%
COc1ccc(CC(NC(C)=O)C(=O)NC2CCN(c3nc(C)cc(C)c3C#N)CC2)c(OC)c1 (stereo not given) -9.6%
Cc1ccc(CS(=O)(=O)CCC(=O)NCC2CCCO2)cc1 (stereo not given) 6.62%
COc1ccccc1-c1nc(C#N)c(N2CCN(c3ccccc3)CC2)o1 15.8%
COc1cccc(OCC(O)CN2CCN(CCO)CC2)c1 (stereo not given) 8.25%
Cc1ccc(C(=O)OCC(=O)c2ccc(Cl)s2)s1 -26%
